Source: PubChem
CYP2C19 activ – cytochrome P450 2C19 (human) activation | 96,000 tested, under 10 active | P33261 | recombinant CYP2C19, luciferin-H EGE luminescence; hits give high values; 0 = fully inhibited enzyme, 1 = untreated enzyme | activation factor at 5 µM;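 active = activation factor of at least 2 at 5 µM in the primary screen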
CYP2C9 activ – CYP2C9 (human) activation | 1.4% of 96,000 active | P11712 | recombinant CYP2C9, luciferin-H conversion, luminescence; hits give high values; factor 1 = untreated enzyme, 0 = blocked | activation factor at 5 µM | AID 1024;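 active = activation factor of 2 or more for CYP2C9 at a 5 µM dose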
Target sequence (P11712 whole entry, looked up): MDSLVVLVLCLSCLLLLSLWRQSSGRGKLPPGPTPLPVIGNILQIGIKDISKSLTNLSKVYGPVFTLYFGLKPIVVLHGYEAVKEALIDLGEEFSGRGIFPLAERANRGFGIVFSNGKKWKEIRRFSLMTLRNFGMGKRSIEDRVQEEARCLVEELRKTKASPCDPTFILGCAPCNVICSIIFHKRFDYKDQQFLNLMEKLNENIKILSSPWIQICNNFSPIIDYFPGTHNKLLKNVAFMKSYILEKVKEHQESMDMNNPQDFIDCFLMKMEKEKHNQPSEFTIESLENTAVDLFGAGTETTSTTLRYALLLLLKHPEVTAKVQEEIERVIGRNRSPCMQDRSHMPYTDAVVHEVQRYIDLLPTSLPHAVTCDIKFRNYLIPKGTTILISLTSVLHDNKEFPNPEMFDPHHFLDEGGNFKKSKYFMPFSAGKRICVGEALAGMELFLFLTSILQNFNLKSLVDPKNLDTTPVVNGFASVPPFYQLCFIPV
Ecoli WT expand – blocks growth of wild type E. coli BW25113; growth inhibition, % at 100 µM; OD600 absorbance; 0.15% of 98,000 active; AID 710;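 active = growth inhibition above about 50% at one test dose, limit read from the data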;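 also: growth measured after 20 h incubation at 37 °C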
CYP2C19 inhib – blocks human cytochrome P450 2C19; P33261; CYP2C19 Supersomes, luciferin-H EGE luminescence, 30 min; inhibition, % at 5 µM; 21% of 96,000 active; AID 778;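 active = CYP2C19 inhibition above a set limit at 5 µM in the primary screen, cut at about 50% in these data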
tolC growth inh – blocks growth of E. coli BW25113 tolC mutant. OD615. 2.2% of 65,000 active. AID 573. growth inhibition, % at 10 µM (by protocol);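 active = growth inhibition at or above a cutoff equal to the mean over every tested compound plus 3 SD, cut at about 60% in these data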;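 also: growth measured after 20 h incubation at 37 °C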
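Test system: E. coli BW25113 ΔtolC::kan bacteria; incubation: 37 °C, 20 h exposure; medium: LB broth supplemented with 50 µg/mL kanamycin; read-out basis: percent growth inhibition; signal: A615 absorbance measurement; compound: 10 µM final, single dose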
CYP2C9 inhib – inhibitors of human CYP2C9 | P11712 | CYP2C9 Supersomes, luciferin-H conversion, luminescence | inhibition, % at 5 µM | 20% of 96,000 active | AID 777;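 active = blocking of liver enzyme CYP2C9 beyond about 50% at 5 µM, limit read from the data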
Each line names hits and unclear results; the compound was inactive in the other large screens. This is a sample that favours compounds with a hit; in the whole collection about 29% have one here.

CNC(=O)COC(=O)c1ccc(-c2nc3ccccc3s2)s1	CYP2C19 inhib 94, CYP2C9 inhib 72 (no result: tolC growth inh)
Cc1ccc(C)c(SCc2noc(C(=O)NC(C)C)c2C(=O)O)c1	CYP2C9 inhib 71.8 (no result: tolC growth inh)
c1cc2cn[nH]c2cc1NC1CCCCCC1	CYP2C19 inhib 99.4, CYP2C9 inhib 63.8
CCOC(=O)c1[nH]cnc1C(=O)Nc1cccc(N)n1	none (no result: Ecoli WT expand)
CCCCCn1c(=O)[nH]c2c(c1=O)CCC2	none
O=C(COc1ccc(Br)cc1)Nc1ccc([N+](=O)[O-])cn1	none (no result: tolC growth inh)
CCOC(=O)c1c(C)nc(-c2ccccc2)nc1N	CYP2C19 inhib 81.5, CYP2C9 inhib 67.0
COc1ccc(-n2c(SCC(N)=O)nnc2-c2ccc(NS(=O)(=O)c3ccc(C)cc3)cc2)cc1	CYP2C9 inhib 73 (no result: tolC growth inh)
O=C(CN1C(=O)C2CC=CCC2C1=O)NC1CCCc2ccccc21 (stereo not drawn)	none (no result: tolC growth inh)
CCOc1ncccc1C(=O)OCC(=O)c1c(N)n(C)c(=O)n(C)c1=O	none
O=C(CN1CCN(c2ccccc2)CC1)c1ccc2cc[nH]c2c1	none (no result: tolC growth inh)
N#Cc1c(NC(=O)c2ccc(Br)o2)n(-c2ccccc2)c2nc3ccccc3nc12	tolC growth inh 62 (no result: CYP2C19 activ, CYP2C9 activ, Ecoli WT expand, CYP2C19 inhib, CYP2C9 inhib)
COc1ccc(S(=O)(=O)N2CCCC2C(=O)Nc2nc3c(s2)CCCC3)cc1 (stereo not drawn)	CYP2C9 inhib 80
CC1(C)C(c2ccc(Cl)cc2)=[N+]([O-])C2(CCCC/C2=N\O)N1O (stereo not drawn)	none
COCCNC(=O)C1CCN(S(=O)(=O)c2ccccc2)CC1	none
N#CCCN(Cc1cccnc1)C(=O)Nc1ccccc1	none (no result: tolC growth inh)
O=C(Cc1ccccc1)Nn1cnc2ccccc21	none
COC(=O)c1c(NC(=S)Nc2ccccc2Cl)sc(C)c1C	none (no result: tolC growth inh)
Cc1cc(C)nc(NC(=O)c2ccc(Cl)c(Cl)c2)n1	none (no result: tolC growth inh)
COC(=O)C1=C(C)NC(=O)C1(Nc1ccc(Cl)cn1)C(F)(F)F (stereo not drawn)	CYP2C19 inhib 70
O=C(CN(C1CCCCC1)S(=O)(=O)c1ccc(Cl)cc1)NCc1cccnc1	CYP2C19 inhib 100, CYP2C9 inhib 92
O=C(CN1CCOCC1)N1CCN(C(=O)CN2CCOCC2)CC1	none (no result: CYP2C19 activ, CYP2C9 activ, Ecoli WT expand, CYP2C19 inhib, CYP2C9 inhib)
CC(C)[C@H](NC(=O)NCCc1ccc(F)cc1)C(=O)O	none
Cc1c(Cc2ccccc2)c(=O)oc2c(C)c(OCc3nn[nH]n3)ccc12	CYP2C9 inhib 81
c1ccc(-n2ncc3c(NCCN4CCOCC4)ncnc32)cc1	CYP2C9 inhib 52
Cc1cc(C)nc(N(C#N)Cc2ccccc2Cl)n1	CYP2C9 activ 2.8, CYP2C19 inhib 68
CCn1c(Cn2nnc(-c3ccccc3)n2)nnc1SCC(=O)Nc1cccc(C)c1C	CYP2C19 inhib 68, CYP2C9 inhib 57
COC(=O)c1c(NC(=O)c2c(C)noc2C)sc2c1CCCCCC2	none
Cn1nnnc1SCC(=O)Nc1ccccc1N1CCCCC1	none (no result: CYP2C19 activ, CYP2C9 activ, CYP2C19 inhib, CYP2C9 inhib)
O=C(NCCSc1c[nH]c2ccccc12)c1ccc(Br)o1	CYP2C9 inhib 85.8
Cn1c(=O)n(CCc2ccccc2)c(=O)c2c1nc1n2CCN1c1ccccc1	none (no result: CYP2C19 activ, CYP2C9 activ, Ecoli WT expand, CYP2C19 inhib, CYP2C9 inhib)
COc1cc2c(cc1OC)CN(Cc1nc3ccsc3c(=O)[nH]1)CC2	none
CCOC(=O)c1[nH]c2cc3c(cc2c1NC(=O)CN1CCC(C)CC1)OCO3	CYP2C19 inhib 61.4, CYP2C9 inhib 67.8
OC(c1ccccc1)c1nc2ccccc2s1 (stereo not drawn)	CYP2C19 inhib 65.3
CCOC(=O)c1c(C#N)cnn1-c1ccc(C)cc1	none (no result: tolC growth inh)
CC(C)c1ccc(NC(=O)C(c2ccccc2)N2CCOCC2)cc1 (stereo not drawn)	CYP2C19 inhib 55, CYP2C9 inhib 68
CCn1c(SCc2nc3cc(OC)c(OC)cc3c(=O)[nH]2)nnc1-c1ccncc1	none
COC(=O)c1cn(NC(=O)c2ccc(F)cc2)c(=O)c2ccccc12	none (no result: tolC growth inh)
CCC1CCCCN1S(=O)(=O)c1ccc2c(c1)CCN2C(=O)C1CCC1 (stereo not drawn)	tolC growth inh 84, CYP2C9 inhib 52
O=C(O)C(Cc1cc2ccccc2[nH]1)N1C(=O)C2CC=C(Cl)CC2C1=O (stereo not drawn)	none (no result: CYP2C19 activ, CYP2C9 activ, Ecoli WT expand, CYP2C19 inhib, CYP2C9 inhib)
Cc1ccc2c(c1)cc(CN(CCc1ccccc1)C(=O)N1CCOCC1)c1nnnn12	CYP2C19 inhib 53, CYP2C9 inhib 64
